Measured values: ChEMBL document CHEMBL2424622, “Development of amino-pyrimidine inhibitors of c-Jun N-terminal kinase (JNK): kinase profiling guided optimization of a 1,2,3-benzotriazole lead” (Bioorg Med Chem Lett, 2013)

Columns and labels:
[1] = system: Receptor-type tyrosine-protein kinase FLT3 (Homo sapiens), P36888 [UNDEFINED MUTATION]; assay: Competitive binding affinity to FLT3 ITD mutant (unknown origin) at 10 uM in presence of ATP relative to control
[2] = target: Serine/threonine-protein kinase 38-like (Homo sapiens) (UniProt Q9Y2H1); assay: Competitive binding affinity to NDR2 (unknown origin) at 10 uM in presence of ATP relative to control
Procedure, shortened: (§1)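 In vitro ATP-site competition binding assay across a diverse panel of 128 kinases, with compound tested at a single concentration. Kinase selectivity scores (S15) were calculated from the panel profiles.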

[3] = target: Serine/threonine-protein kinase tousled-like 2 (Homo sapiens) (UniProt Q86UE8); assay: Competitive binding affinity to TLK2 (unknown origin) at 10 uM in presence of ATP relative to control
[4] = target: T1, cGMP-dependent protein kinase 1 (Homo sapiens) (UniProt Q13976); assay: Competitive binding affinity to PRKG1 (unknown origin) at 10 uM in presence of ATP relative to control
T1 sequence (whole entry): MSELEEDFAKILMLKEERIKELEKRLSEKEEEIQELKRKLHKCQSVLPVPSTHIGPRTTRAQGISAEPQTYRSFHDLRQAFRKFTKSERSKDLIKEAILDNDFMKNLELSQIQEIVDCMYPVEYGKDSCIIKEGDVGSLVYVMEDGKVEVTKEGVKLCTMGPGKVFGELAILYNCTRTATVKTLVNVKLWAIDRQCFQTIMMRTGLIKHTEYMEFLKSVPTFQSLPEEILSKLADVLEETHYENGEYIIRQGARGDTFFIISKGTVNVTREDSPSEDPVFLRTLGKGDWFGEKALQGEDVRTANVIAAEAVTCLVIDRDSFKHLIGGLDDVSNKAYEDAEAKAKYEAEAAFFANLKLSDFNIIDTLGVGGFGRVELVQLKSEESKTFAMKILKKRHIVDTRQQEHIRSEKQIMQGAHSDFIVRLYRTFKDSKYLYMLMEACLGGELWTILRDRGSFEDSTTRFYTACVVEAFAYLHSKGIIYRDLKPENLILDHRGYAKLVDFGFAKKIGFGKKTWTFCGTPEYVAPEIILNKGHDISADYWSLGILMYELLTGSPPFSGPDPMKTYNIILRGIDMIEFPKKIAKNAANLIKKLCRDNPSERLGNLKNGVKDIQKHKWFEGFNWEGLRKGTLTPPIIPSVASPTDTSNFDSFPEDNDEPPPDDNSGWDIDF

[5] = target: T2, Tyrosine-protein kinase ZAP-70 (Homo sapiens) (UniProt P43403); assay: Competitive binding affinity to ZAP70 (unknown origin) at 10 uM in presence of ATP relative to control
T2 sequence (whole entry): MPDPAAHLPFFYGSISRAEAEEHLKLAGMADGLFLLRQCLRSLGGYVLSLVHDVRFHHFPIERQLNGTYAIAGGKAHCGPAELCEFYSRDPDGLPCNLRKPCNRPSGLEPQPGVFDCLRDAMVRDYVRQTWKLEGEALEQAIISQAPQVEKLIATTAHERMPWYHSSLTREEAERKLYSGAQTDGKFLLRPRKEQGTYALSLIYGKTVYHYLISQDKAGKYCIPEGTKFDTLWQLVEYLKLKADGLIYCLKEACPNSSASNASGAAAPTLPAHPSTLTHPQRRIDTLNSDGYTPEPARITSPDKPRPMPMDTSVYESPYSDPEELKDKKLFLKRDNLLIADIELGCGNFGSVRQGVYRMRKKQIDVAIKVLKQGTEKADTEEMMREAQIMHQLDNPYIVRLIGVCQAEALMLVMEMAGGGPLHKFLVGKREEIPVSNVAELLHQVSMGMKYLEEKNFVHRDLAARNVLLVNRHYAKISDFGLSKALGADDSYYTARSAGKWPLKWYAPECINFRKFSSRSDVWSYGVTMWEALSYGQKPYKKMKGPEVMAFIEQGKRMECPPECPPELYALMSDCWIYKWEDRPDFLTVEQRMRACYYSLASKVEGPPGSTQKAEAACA

[6] = target: cAMP-dependent protein kinase catalytic subunit beta (Homo sapiens) (UniProt P22694); assay: Competitive binding affinity to PKAC-beta (unknown origin) at 10 uM in presence of ATP relative to control; procedure, shortened: as §1
[7] = target: SRSF protein kinase 1 (Homo sapiens) (UniProt Q96SB4); assay: Competitive binding affinity to SRPK1 (unknown origin) at 10 uM in presence of ATP relative to control
[8] = target: T3, Serine/threonine-protein kinase 17A (Homo sapiens) (UniProt Q9UEE5); assay: Competitive binding affinity to DRAK1 (unknown origin) at 10 uM in presence of ATP relative to control
T3 sequence (whole entry): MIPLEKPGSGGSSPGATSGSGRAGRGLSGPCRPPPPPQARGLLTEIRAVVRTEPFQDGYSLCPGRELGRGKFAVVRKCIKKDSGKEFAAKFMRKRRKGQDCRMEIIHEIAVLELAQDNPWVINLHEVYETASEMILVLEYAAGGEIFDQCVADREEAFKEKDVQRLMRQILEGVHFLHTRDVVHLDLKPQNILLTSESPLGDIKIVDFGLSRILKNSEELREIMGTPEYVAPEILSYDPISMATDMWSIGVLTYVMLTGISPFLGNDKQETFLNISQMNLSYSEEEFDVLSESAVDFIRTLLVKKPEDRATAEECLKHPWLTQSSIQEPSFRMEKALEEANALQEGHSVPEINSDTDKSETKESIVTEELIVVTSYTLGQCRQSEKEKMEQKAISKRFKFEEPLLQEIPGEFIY

[9] = target: Protein kinase C theta type (Homo sapiens) (UniProt Q04759); assay: Competitive binding affinity to PRKCQ (unknown origin) at 10 uM in presence of ATP relative to control
[10] = target: Casein kinase I isoform gamma-3 (Homo sapiens) (UniProt Q9Y6M4); assay: Competitive binding affinity to CSNK1G3 (unknown origin) at 10 uM in presence of ATP relative to control
[11] = target: Mitogen-activated protein kinase kinase kinase 9 (Homo sapiens) (UniProt P80192); assay: Competitive binding affinity to MLK1 (unknown origin) at 10 uM in presence of ATP relative to control
[12] = target: T4, Dual specificity mitogen-activated protein kinase kinase 6 (Homo sapiens) (UniProt P52564); assay: Competitive binding affinity to MEK6 (unknown origin) at 10 uM in presence of ATP relative to control
T4 sequence (whole entry): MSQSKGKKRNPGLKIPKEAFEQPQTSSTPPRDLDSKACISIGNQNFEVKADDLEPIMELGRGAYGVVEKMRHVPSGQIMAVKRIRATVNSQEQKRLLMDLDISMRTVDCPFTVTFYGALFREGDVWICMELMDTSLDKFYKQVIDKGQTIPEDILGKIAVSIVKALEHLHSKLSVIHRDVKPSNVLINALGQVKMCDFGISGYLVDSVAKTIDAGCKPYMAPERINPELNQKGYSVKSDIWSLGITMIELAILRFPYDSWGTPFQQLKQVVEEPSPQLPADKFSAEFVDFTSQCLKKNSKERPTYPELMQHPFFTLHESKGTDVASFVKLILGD

Sequence of Casein kinase I isoform gamma-3 (Homo sapiens) (Q9Y6M4 whole entry, looked up, canonical isoform): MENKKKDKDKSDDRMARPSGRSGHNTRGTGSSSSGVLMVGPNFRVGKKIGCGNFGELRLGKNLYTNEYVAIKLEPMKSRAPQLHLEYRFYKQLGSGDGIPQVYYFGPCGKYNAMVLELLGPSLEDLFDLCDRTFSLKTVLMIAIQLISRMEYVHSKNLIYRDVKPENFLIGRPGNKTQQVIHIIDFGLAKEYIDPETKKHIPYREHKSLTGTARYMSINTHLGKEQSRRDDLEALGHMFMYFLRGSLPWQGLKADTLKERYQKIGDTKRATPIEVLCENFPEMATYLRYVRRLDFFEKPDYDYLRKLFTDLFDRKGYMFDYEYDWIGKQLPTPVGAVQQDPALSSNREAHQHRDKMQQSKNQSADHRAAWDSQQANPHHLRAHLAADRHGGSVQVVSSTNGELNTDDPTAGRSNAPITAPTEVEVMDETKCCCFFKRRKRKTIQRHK
Sequence of Serine/threonine-protein kinase 38-like (Homo sapiens) (Q9Y2H1 2-464 limits assumed): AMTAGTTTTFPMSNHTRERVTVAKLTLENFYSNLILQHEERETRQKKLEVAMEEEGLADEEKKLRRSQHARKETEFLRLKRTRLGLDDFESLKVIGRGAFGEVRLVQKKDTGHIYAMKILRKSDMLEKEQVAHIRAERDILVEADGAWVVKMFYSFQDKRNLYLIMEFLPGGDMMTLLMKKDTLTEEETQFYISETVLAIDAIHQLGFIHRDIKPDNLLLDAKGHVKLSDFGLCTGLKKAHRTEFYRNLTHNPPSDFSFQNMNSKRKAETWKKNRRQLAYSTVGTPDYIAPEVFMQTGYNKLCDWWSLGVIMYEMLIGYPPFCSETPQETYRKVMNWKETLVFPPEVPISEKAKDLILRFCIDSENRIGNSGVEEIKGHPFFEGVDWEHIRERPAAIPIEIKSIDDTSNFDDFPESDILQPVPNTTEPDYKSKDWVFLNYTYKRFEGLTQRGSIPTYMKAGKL
Sequence of SRSF protein kinase 1 (Homo sapiens) (Q96SB4 whole entry): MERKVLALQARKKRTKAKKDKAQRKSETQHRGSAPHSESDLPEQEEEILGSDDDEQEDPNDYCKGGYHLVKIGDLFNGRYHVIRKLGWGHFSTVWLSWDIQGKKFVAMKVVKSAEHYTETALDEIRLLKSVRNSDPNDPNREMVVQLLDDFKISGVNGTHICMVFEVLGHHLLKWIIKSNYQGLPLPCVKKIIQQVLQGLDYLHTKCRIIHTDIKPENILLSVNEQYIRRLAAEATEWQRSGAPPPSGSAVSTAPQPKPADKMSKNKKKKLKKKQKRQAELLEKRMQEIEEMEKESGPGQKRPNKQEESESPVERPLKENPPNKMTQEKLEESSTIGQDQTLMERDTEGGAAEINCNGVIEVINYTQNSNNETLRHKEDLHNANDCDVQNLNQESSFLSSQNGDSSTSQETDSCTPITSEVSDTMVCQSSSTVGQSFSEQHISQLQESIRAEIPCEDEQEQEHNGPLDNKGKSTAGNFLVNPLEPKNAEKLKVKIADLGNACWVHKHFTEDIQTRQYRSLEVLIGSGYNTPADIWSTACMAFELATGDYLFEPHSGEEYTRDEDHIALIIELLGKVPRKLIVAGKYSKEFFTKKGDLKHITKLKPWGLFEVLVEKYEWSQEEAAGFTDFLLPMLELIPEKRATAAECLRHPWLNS
Sequence of Protein kinase C theta type (Homo sapiens) (Q04759 whole entry, looked up, canonical isoform): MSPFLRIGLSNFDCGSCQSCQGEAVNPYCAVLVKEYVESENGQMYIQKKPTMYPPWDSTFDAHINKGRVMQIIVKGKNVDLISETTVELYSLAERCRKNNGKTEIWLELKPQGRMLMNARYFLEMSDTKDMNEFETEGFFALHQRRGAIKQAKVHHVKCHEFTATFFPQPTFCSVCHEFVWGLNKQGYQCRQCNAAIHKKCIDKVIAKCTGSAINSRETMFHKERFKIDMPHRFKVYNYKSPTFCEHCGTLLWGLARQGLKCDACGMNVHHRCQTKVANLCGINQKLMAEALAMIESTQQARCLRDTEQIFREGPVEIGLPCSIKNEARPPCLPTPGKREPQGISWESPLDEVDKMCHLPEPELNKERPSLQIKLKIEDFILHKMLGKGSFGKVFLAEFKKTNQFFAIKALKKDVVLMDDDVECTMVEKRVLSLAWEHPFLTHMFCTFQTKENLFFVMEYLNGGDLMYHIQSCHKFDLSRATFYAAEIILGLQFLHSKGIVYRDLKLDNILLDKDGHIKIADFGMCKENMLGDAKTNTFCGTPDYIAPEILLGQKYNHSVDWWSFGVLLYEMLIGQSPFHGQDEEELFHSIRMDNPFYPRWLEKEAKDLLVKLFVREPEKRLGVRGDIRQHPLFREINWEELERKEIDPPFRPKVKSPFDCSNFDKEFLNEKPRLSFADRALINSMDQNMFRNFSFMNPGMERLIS
Sequence of Receptor-type tyrosine-protein kinase FLT3 (Homo sapiens), P36888 [UNDEFINED MUTATION] (P36888 whole entry, looked up, change not shown): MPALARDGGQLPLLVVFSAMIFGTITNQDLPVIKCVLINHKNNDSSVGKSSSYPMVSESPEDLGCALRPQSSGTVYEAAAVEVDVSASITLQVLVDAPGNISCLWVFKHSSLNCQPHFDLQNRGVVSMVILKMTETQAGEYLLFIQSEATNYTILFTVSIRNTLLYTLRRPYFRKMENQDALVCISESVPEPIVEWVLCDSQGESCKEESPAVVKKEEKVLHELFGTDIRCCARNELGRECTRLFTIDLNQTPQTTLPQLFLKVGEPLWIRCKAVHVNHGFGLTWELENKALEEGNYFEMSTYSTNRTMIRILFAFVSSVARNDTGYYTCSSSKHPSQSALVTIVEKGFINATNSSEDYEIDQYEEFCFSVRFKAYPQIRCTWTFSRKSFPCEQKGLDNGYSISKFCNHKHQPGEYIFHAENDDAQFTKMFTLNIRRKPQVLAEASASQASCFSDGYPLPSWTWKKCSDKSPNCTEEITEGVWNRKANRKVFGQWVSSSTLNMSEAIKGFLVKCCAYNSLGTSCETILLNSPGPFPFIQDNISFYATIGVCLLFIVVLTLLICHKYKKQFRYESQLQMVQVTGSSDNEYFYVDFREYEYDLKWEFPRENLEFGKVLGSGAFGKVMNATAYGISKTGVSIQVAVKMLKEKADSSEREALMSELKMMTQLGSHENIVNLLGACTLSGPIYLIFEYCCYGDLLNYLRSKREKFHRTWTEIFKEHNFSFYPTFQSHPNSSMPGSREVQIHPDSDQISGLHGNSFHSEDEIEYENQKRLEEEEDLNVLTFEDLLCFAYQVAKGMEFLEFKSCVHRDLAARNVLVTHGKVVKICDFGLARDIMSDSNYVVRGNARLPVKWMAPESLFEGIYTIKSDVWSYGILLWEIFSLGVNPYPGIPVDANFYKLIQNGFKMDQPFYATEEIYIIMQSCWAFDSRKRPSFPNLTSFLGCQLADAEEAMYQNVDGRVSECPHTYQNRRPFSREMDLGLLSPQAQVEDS
Sequence of Mitogen-activated protein kinase kinase kinase 9 (Homo sapiens) (P80192 whole entry, looked up): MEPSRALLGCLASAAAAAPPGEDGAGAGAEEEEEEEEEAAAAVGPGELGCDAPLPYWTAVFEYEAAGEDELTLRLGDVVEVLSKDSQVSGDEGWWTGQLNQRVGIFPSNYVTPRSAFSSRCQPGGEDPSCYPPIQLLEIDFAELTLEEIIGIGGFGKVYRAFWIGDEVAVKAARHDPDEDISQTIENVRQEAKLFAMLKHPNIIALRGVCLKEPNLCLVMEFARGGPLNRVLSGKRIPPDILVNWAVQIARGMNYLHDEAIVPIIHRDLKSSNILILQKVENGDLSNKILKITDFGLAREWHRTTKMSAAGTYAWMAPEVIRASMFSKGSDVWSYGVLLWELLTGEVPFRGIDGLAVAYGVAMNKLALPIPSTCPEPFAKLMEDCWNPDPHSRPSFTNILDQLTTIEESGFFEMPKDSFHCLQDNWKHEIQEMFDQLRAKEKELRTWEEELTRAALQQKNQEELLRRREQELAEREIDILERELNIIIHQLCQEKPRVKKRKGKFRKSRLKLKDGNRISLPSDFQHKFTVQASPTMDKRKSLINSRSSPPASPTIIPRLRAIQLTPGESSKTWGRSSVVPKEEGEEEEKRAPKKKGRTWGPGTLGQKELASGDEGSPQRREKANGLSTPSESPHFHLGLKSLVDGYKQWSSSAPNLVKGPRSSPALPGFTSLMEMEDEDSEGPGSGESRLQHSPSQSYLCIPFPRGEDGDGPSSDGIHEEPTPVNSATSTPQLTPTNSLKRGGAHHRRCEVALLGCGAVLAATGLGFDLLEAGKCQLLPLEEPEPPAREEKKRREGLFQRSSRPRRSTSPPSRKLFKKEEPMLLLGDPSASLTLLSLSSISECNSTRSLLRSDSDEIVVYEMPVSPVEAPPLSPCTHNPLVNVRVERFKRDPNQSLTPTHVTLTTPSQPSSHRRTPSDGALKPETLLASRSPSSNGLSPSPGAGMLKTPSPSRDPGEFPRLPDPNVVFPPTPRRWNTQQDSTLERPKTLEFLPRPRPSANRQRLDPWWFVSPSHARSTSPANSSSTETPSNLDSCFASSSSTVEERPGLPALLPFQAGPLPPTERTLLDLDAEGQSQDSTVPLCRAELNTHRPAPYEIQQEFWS

| SMILES | inhibition [1] [%] | inhibition [2] [%] | inhibition [3] [%] | inhibition [4] [%] | inhibition [5] [%] | inhibition [6] [%] | inhibition [7] [%] | inhibition [8] [%] | inhibition [9] [%] | inhibition [10] [%] | inhibition [11] [%] | inhibition [12] [%] |
| --- | --- | --- | --- | --- | --- | --- | --- | --- | --- | --- | --- | --- |
| O[C@H]1CC[C@H](Nc2nccc(-n3ccc4ccccc43)n2)CC1 | < 50 | < 50 | < 50 | < 50 | < 50 | < 50 | < 50 | 98 | < 50 | < 50 | < 50 | 90 |
| CS(=O)(=O)CCCOc1cccc2c1ccn2-c1ccnc(N[C@H]2CC[C@H](C(=O)N3CCC(O)CC3)CC2)n1 | – | – | – | – | – | – | – | > 85 | – | – | – | > 85 |

Continued, values first:

| inhibition [1] [%] | inhibition [2] [%] | inhibition [3] [%] | inhibition [4] [%] | inhibition [5] [%] | inhibition [6] [%] | inhibition [7] [%] | inhibition [8] [%] | inhibition [9] [%] | inhibition [10] [%] | inhibition [11] [%] | inhibition [12] [%] | SMILES |
| --- | --- | --- | --- | --- | --- | --- | --- | --- | --- | --- | --- | --- |
| 100 | 72 | 96 | < 50 | < 50 | < 50 | 100 | – | – | – | – | – | O[C@H]1CC[C@H](Nc2nccc(-c3n[nH]c4ccccc34)n2)CC1 |
| 98 | < 50 | < 50 | < 50 | < 50 | < 50 | < 50 | 100 | < 50 | 96 | < 50 | 96 | O[C@H]1CC[C@H](Nc2nccc(-n3nnc4ccccc43)n2)CC1 |
| 100 | < 50 | < 50 | < 50 | < 50 | < 50 | < 50 | 99 | < 50 | < 50 | < 50 | 90 | O[C@H]1CC[C@H](Nc2nccc(-n3ncc4ccccc43)n2)CC1 |
